An excerpt weighted towards active compounds, which were near 6.8% of everything screened.
HSF1 activator: increases HSF-1 driven luciferase reporter signal. AID 504408. NIH3T3-HGL HSF-1 luciferase reporter, MG132, 8 h; 100% = twice DMSO control signal. 300,000 compounds, 1.7% hits. activation, % at 9 µM;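 active = mean replicate activation of at least 50% with a set share of replicates each reaching 50%; inconclusive = only one of those two conditions met; inactive = mean below 50% and too few replicates reaching it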
PHOSPHO1 block: PHOSPHO1 (human) inhibition | 290,000 compounds, 1.1% hits | inhibition, % at 13.3 µM | recombinant PHOSPHO1, absorbance phosphatase assay; in the data active = inhibition above about 60%
Target sequence (Q8TCT1 whole entry, looked up): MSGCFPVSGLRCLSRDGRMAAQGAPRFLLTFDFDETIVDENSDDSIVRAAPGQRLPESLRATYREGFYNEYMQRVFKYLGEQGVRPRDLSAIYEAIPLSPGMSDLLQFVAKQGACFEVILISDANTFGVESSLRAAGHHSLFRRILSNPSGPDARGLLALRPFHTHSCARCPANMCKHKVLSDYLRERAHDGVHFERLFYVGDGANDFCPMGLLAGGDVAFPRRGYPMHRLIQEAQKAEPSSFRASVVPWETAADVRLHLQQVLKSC
core dimer inh: blocks dimerization of HCV core protein; TR-FRET GST/Flag-core106 dimerization, 1536-well; inhibition, % at 5 µM; 300,000 compounds, 0.33% hits; AID 1899;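 active = inhibition above the mean of all tested compounds plus 3 SD, set per screening campaign, cut at about 45% in these data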
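Assay system: tagged HCV core106 pair (GST and Flag); medium: KF-containing HEPES buffer, pH 7.45, DTT, CHAPS, BSA; also added: Eu donor and XL665 acceptor anti-tag antibodies; dosing: 5 µM single dose; timing: compound-protein-antibody incubation 4 h at 22.5 °C; signal: TR-FRET 671 and 617 nm emission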
AI-2 QS modul: modulates the Vibrio harveyi AI-2 quorum sensing system. 300,000 compounds, 0.4% hits. Vibrio harveyi JMH597 AI-2 luminescence/OD600 ratio, 9 h; active compounds read low; strain lacks LuxN and CqsS sensors; 0 = neutral-control median. AID 2094. activity change, % at 7.5 µM; in the data active = activity change below about -75%, passing the limit was not always enough; inconclusive = no clear call, values can overlap the other calls;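 note: luminescence divided by OD600 gain over 9 h not by final OD600 alone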
HSF1 inh: HSF1 inhibition | NIH3T3-HGL HSE-luciferase, MG132-induced, luminescence 8 h; active compounds read low | activity change, negative = inhibition, % at 7.5 µM (by protocol) | 300,000 compounds, 0.77% hits;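 active = more than half of replicate wells show activity change below -50%, luminescence cut by over half; inconclusive = some wells, but at most half, below -50%; inactive = no replicate well below -50%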;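 note: luciferase reports HSF-1 transcriptional activity via heat shock element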
ALR inh: blocks human ALR sulfhydryl oxidase activity; purified ALR, DTT oxidation, H2O2 HRP-luminol luminescence; inhibition, % (test concentration not listed); P55789; 290,000 compounds, 3.8% hits;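 active = mean replicate inhibition above about 79%, with every replicate also reaching it, limit read from the data; inconclusive = only one of the two criteria met; inactive = mean below limit and not every replicate reaching it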
Target sequence (P55789 whole entry, looked up): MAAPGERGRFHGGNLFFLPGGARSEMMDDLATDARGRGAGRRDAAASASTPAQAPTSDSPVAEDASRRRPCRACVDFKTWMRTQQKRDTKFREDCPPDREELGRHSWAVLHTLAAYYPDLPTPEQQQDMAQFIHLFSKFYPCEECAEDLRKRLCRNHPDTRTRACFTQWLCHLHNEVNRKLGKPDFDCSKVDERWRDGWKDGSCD
A number is an active result; n = inactive; u = inconclusive; x = no result shown.

SMILES	HSF1 activator	PHOSPHO1 block	core dimer inh	AI-2 QS modul	HSF1 inh	ALR inh
Cc1ccccc1C(=O)NC(=S)Nc1ccccc1[N+](=O)[O-]	58	n	n	n	n	n
S=c1[nH]ncn1/N=C/c1ccc(N2CCOCC2)cc1	n	88	n	n	n	99
Cc1ccc(NS(=O)(=O)c2c(C(=O)N3CCOCC3)c(C)n(C)c2C)cc1C	n	n	n	n	n	n
CC(=O)SC(C[N+](=O)[O-])c1cn(C(C)=O)c2ccccc12 (configuration not stated)	203.8	62.6	n	n	n	100.1
NC(=O)c1ccc(OCC(=O)N2CCNC2=O)cc1	x	x	x	x	x	n
CCOc1ccc(NS(=O)(=O)c2coc(C(N)=O)c2)cc1	n	n	n	n	n	n
NC(=O)Cc1nc(-c2ccc(Br)cc2)cs1	n	n	n	n	n	n
CC(C(=O)N1CCc2ccccc21)N1CCN(Cc2ccccc2)CC1 (configuration not stated)	n	n	n	n	n	n
CC(=O)/C(=N/Nc1ccc(Br)cc1)N1CCCc2ccccc21	56.9	n	n	x	n	n
O=C(OCc1ccc([N+](=O)[O-])cc1)C1CC(=O)N(c2ccccc2)C1 (configuration not stated)	n	n	n	n	n	n
O=C(Cc1ccc(Br)cc1)N1CCN(C(=O)c2ccccc2)CC1	x	x	x	x	x	n
O=C(CCc1ccccc1)N1CCN(c2ccc(F)cc2)CC1	n	n	n	n	n	86
CCOc1cc(CNCc2ccccn2)cc(Cl)c1OC	n	n	n	n	n	n
Cc1ccc(S(=O)(=O)NNc2ccccc2)cc1	n	n	n	n	n	100
S=c1[nH]nc(C2CC2)n1Cc1ccco1	n	80.9	n	n	n	n
COc1cc(CNc2ccc3[nH]c(=O)[nH]c3c2)cc(Br)c1OCc1ccccc1F	n	n	x	n	n	n
CCOC(=O)C1CCCN(C(=O)/C=C/c2ccc(Cl)cc2)C1 (configuration not stated)	n	n	n	n	n	n
COc1ccc(/C=C(\C#N)c2nc3ccccc3[nH]2)cc1O	84.8	n	x	n	n	x
O=C(NCC1CCCN(C(=O)CN2CCCCC2)C1)c1ccccc1Cl (configuration not stated)	n	n	n	n	n	n
O=C(CNC(=O)Cc1cccc2ccccc12)NCc1ccc(F)cc1	n	n	n	x	n	n
Cc1ccc(-n2c(Cc3cccn3C)nnc2SCC(=O)N2CCN(c3ccccc3)CC2)cc1	n	77	n	n	n	n
Cn1c(COc2ccccc2)nnc1SCCN1CCOCC1	n	n	n	n	n	n
Cc1ccccc1NC(=O)C1c2cccc[n+]2CC(=O)N1c1c(C)cccc1C (configuration not stated)	n	95	n	n	n	n
CC(=O)N(C)c1ccc(NC(=O)Cc2cccs2)cc1	n	n	n	n	n	n
Cc1cc(F)ccc1NCc1ccccc1[N+](=O)[O-]	n	n	n	n	n	99
SMILES	HSF1 activator	PHOSPHO1 block	core dimer inh	AI-2 QS modul	HSF1 inh	ALR inh
CC(C)(C)C(=O)NCC12C=CC(O1)C1C(=O)N(c3ccccc3)C(=O)C12 (configuration not stated)	203	n	n	n	n	x
CCCN1Cc2cccc(C(=O)N3CCN(c4ccc(OC)cc4)CC3)c2C1=O	n	n	n	n	-60	n
CCSc1nnc(NC(=O)Cn2cnc3ccccc3c2=O)s1	n	n	n	-81	n	n
Cc1ccc(-n2c(SCC(=O)N3CCCC3)nc3c(c2=O)SCC3)cc1	n	n	n	n	n	87
O=C(CSC(=S)N1CCOCC1)c1cc2ccccc2oc1=O	n	n	n	n	n	96
Cc1n[nH]c(=S)n1/N=C/c1ccccc1	n	n	n	n	n	97
O=C(NCCCN1CCOCC1)c1cc(-c2ccc(Br)cc2)on1	n	n	n	n	n	x
COc1ccc(CC(=O)OCC(=O)NCc2ccccc2Cl)cc1OC	n	n	n	n	n	n
CN(C)N1C(=O)CC(NNC(=O)c2ccncc2)C1=O (configuration not stated)	n	n	n	n	n	86
Cc1cccc(-c2nc(CS(=O)CC(=O)NCc3cccs3)c(C)o2)c1 (configuration not stated)	n	n	n	n	n	x

High-throughput results: PubChem BioAssay, several laboratories
